From ChEMBL document CHEMBL4819122, “Novel 4-(piperazin-1-yl)quinolin-2(1H)-one bearing thiazoles with antiproliferative activity through VEGFR-2-TK inhibition” (Bioorg Med Chem, 2021)
Calls of active or inactive are those of the source. The calls are words filed in the database; no cut-off is given here.

How the values were obtained:
[1] = tested on: HCT-116; assay: Cytotoxicity against human HCT-116 assessed as growth inhibition at 10 uM by NCI protocol relative to control; format: functional; details: read-out: GI
Outline: (§1)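 Run by NCI as a single-dose screen at 10 μM across the sixty-cell-line panel, which covers nine human tumour tissue types. The read-out is percent growth inhibition of treated cells relative to untreated cells.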

[2] = tested on: TK-10; assay: Cytotoxicity against human TK-10 assessed as growth inhibition at 10 uM by NCI protocol relative to control; format: functional; details: read-out: GI
Outline: (§2)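 Run by the NCI under its standard protocol: one dose of 10 μM against a sixty-line panel from nine human tumour tissues. Result given as percent growth inhibition of treated cells relative to untreated cells.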

[3] = tested on: T47D; assay: Cytotoxicity against human T47D cells assessed as reduction in cell viability after 3 hrs by MTT assay
[4] = tested on: LOX IMVI; assay: Cytotoxicity against human LOX IMVI assessed as growth inhibition at 10 uM by NCI protocol relative to control; format: functional; details: read-out: GI; outline: as §1
[5] = tested on: EKVX; assay: Cytotoxicity against human EKVX assessed as growth inhibition at 10 uM by NCI protocol relative to control; format: functional; details: read-out: GI; outline: as §1
[6] = tested on: UO-31; assay: Cytotoxicity against human UO31 assessed as growth inhibition at 10 uM by NCI protocol relative to control; format: functional; details: read-out: GI; outline: as §2
[7] = tested on: SK-MEL-5; assay: Cytotoxicity against human SK-MEL-5 assessed as growth inhibition at 10 uM by NCI protocol relative to control; format: functional; details: read-out: GI; outline: as §1
[8] = tested on: NCI/ADR-RES; assay: Cytotoxicity against human NCl/ADR-RES assessed as growth inhibition at 10 uM by NCI protocol relative to control; format: functional; details: read-out: GI; outline: as §1
[9] = tested on: PC-3; assay: Cytotoxicity against human PC3 assessed as growth inhibition at 10 uM by NCI protocol relative to control; format: functional; details: read-out: GI; outline: as §1
[10] = tested on: MDA-MB-435; assay: Cytotoxicity against human MDA-MB-435 assessed as growth inhibition at 10 uM by NCI protocol relative to control; format: functional, cell-based; outline: as §1
[11] = tested on: A549; assay: Cytotoxicity against human A549 assessed as growth inhibition at 10 uM by NCI protocol relative to control; format: functional; details: read-out: GI; outline: as §1
[12] = tested on: HT-29; assay: Cytotoxicity against human HT29 assessed as growth inhibition at 10 uM by NCI protocol relative to control; format: functional; details: read-out: GI; outline: as §1
[13] = tested on: NCI-H226; assay: Cytotoxicity against human NCI-H226 assessed as growth inhibition at 10 uM by NCI protocol relative to control; format: functional; details: read-out: GI; outline: as §1
[14] = tested on: BT-549; assay: Cytotoxicity against human BT-549 assessed as growth inhibition at 10 uM by NCI protocol relative to control; format: functional; details: read-out: GI; outline: as §1
[15] = tested on: K562; assay: Cytotoxicity against human K-562 assessed as growth inhibition at 10 uM by NCI protocol relative to control; format: functional; details: read-out: GI; outline: as §1
[16] = tested on: CCRF-CEM; assay: Cytotoxicity against human CCRF-CEM assessed as growth inhibition at 10 uM by NCI protocol relative to control; format: functional; details: read-out: GI; outline: as §1
[17] = tested on: SF-295; assay: Cytotoxicity against human SF-295 assessed as growth inhibition at 10 uM by NCI protocol relative to control; format: functional; details: read-out: GI; outline: as §1
[18] = tested on: NCI-H23; assay: Cytotoxicity against human NCI-H23 assessed as growth inhibition at 10 uM by NCI protocol relative to control; format: functional; details: read-out: GI; outline: as §1
[19] = tested on: 786-0; assay: Cytotoxicity against human 786-0 assessed as growth inhibition at 10 uM by NCI protocol relative to control; format: functional; details: read-out: GI; outline: as §1
[20] = tested on: SNB-75; assay: Cytotoxicity against human SNB-75 assessed as growth inhibition at 10 uM by NCI protocol relative to control; format: functional; details: read-out: GI; outline: as §2
[21] = tested on: RPMI-8226; assay: Cytotoxicity against human RPMI-8226 assessed as growth inhibition at 10 uM by NCI protocol relative to control; format: functional; details: read-out: GI; outline: as §1
[22] = tested on: OVCAR-8; assay: Cytotoxicity against human OVCAR-8 assessed as growth inhibition at 10 uM by NCI protocol relative to control; format: functional; details: read-out: GI; outline: as §1
[23] = tested on: A498; assay: Cytotoxicity against human A498 assessed as growth inhibition at 10 uM by NCI protocol relative to control; format: functional; details: read-out: GI; outline: as §1
[24] = tested on: MOLT-4; assay: Cytotoxicity against human MOLT-4 assessed as growth inhibition at 10 uM by NCI protocol relative to control; format: functional; details: read-out: GI; outline: as §1
[25] = tested on: MDA-MB-231; assay: Cytotoxicity against human MDA-MB-231 assessed as growth inhibition at 10 uM by NCI protocol relative to control; format: functional; details: read-out: GI; outline: as §1
[26] = tested on: OVCAR-3; assay: Cytotoxicity against human OVCAR-3 assessed as growth inhibition at 10 uM by NCI protocol relative to control; format: functional; details: read-out: GI; outline: as §1
[27] = tested on: OVCAR-4; assay: Cytotoxicity against human OVCAR-4 assessed as growth inhibition at 10 uM by NCI protocol relative to control; format: functional; details: read-out: GI; outline: as §1
[28] = tested on: DU-145; assay: Cytotoxicity against human DU-145 assessed as growth inhibition at 10 uM by NCI protocol relative to control; format: functional; details: read-out: GI; outline: as §1
[29] = tested on: UACC-257; assay: Cytotoxicity against human UACC-257 assessed as growth inhibition at 10 uM by NCI protocol relative to control; format: functional; details: read-out: GI; outline: as §2
[30] = tested on: MCF7; assay: Cytotoxicity against human MCF7 assessed as growth inhibition at 10 uM by NCI protocol relative to control; format: functional; details: read-out: GI; outline: as §1
[31] = tested on: SR; assay: Cytotoxicity against human SR assessed as growth inhibition at 10 uM by NCI protocol relative to control; format: functional; details: read-out: GI; outline: as §2
[32] = tested on: SK-MEL-28; assay: Cytotoxicity against human SK-MEL-28 assessed as growth inhibition at 10 uM by NCI protocol relative to control; format: functional; details: read-out: GI; outline: as §1
[33] = tested on: SK-OV-3; assay: Cytotoxicity against human SK-OV-3 assessed as growth inhibition at 10 uM by NCI protocol relative to control; format: functional; details: read-out: GI; outline: as §1
[34] = tested on: SW-620; assay: Cytotoxicity against human SW-620 assessed as growth inhibition at 10 uM by NCI protocol relative to control; format: functional; details: read-out: GI; outline: as §2
[35] = tested on: IGROV-1; assay: Cytotoxicity against human IGROVI assessed as growth inhibition at 10 uM by NCI protocol relative to control; format: functional; details: read-out: GI; outline: as §1
[36] = tested on: HOP-92; assay: Cytotoxicity against human HOP-92 assessed as growth inhibition at 10 uM by NCI protocol relative to control; format: functional; details: read-out: GI; outline: as §1
[37] = tested on: NCI-H522; assay: Cytotoxicity against human NCI-H522 assessed as growth inhibition at 10 uM by NCI protocol relative to control; format: functional; details: read-out: GI; outline: as §1
[38] = tested on: SF-539; assay: Cytotoxicity against human […] assessed as growth inhibition at 10 uM by NCI protocol relative to control; format: functional; details: read-out: GI; outline: as §1
[39] = tested on: KM12; assay: Cytotoxicity against human KM12 assessed as growth inhibition at 10 uM by NCI protocol relative to control; format: functional; details: read-out: GI; outline: as §1
[40] = tested on: HL-60; assay: Cytotoxicity against human HL60 assessed as growth inhibition at 10 uM by NCI protocol relative to control; format: functional; details: read-out: GI; outline: as §1
[41] = tested on: NCI-H460; assay: Cytotoxicity against human NCI-H460 assessed as growth inhibition at 10 uM by NCI protocol relative to control; format: functional; details: read-out: GI; outline: as §1
[42] = tested on: HCT-15; assay: Cytotoxicity against human HCT-15 assessed as growth inhibition at 10 uM by NCI protocol relative to control; format: functional; details: read-out: GI; outline: as §1

Q: `O=C(CN1CCN(c2cc(=O)[nH]c3ccc(F)cc23)CC1)Nc1nc(-c2ccc(Cl)cc2)cs1` was tested. Which inhibition of growth at 10 µM [1] did it give?
A: 48%

Q: And the inhibition of growth at 10 µM [2]?
A: 34.3%

Q: What about the IC50 [3] of the same molecule?
A: 2730 nM

Q: And the inhibition of growth at 10 µM [4]?
A: 21.8%

Q: What about the inhibition of growth at 10 µM [5] of the same molecule?
A: 43.3%

Q: What about the inhibition of growth at 10 µM [6] of the same molecule?
A: 38%

Q: What about the inhibition of growth at 10 µM [7] of the same molecule?
A: 34.6%

Q: And the inhibition of growth at 10 µM [8]?
A: 41.9%

Q: And the inhibition of growth at 10 µM [9]?
A: 45.1%

Q: What about the “growth inhibition (GI)” value [10] of the same molecule?
A: inactive

Q: And the inhibition of growth at 10 µM [11]?
A: 44.4%

Q: And the inhibition of growth at 10 µM [12]?
A: 25.6%

Q: What about the inhibition of growth at 10 µM [13] of the same molecule?
A: 12.6%

Q: What about the inhibition of growth at 10 µM [14] of the same molecule?
A: 27.5%

Q: What about the inhibition of growth at 10 µM [15] of the same molecule?
A: 44.8%

Q: What about the inhibition of growth at 10 µM [16] of the same molecule?
A: 33.3%

Q: And the inhibition of growth at 10 µM [17]?
A: 20.4%

Q: And the inhibition of growth at 10 µM [18]?
A: 28.8%

Q: And the inhibition of growth at 10 µM [19]?
A: 32.8%

Q: What about the inhibition of growth at 10 µM [20] of the same molecule?
A: 46.2%

Q: And the inhibition of growth at 10 µM [21]?
A: 38.3%

Q: And the inhibition of growth at 10 µM [22]?
A: 24%

Q: What about the inhibition of growth at 10 µM [23] of the same molecule?
A: 60.5%

Q: What about the inhibition of growth at 10 µM [24] of the same molecule?
A: 52.8%

Q: What about the inhibition of growth at 10 µM [25] of the same molecule?
A: 16.6%

Q: And the inhibition of growth at 10 µM [26]?
A: 16.9%

Q: And the inhibition of growth at 10 µM [27]?
A: 39.1%

Q: And the inhibition of growth at 10 µM [28]?
A: 41.1%

Q: And the inhibition of growth at 10 µM [29]?
A: 31.3%

Q: What about the inhibition of growth at 10 µM [30] of the same molecule?
A: 39.7%

Q: What about the inhibition of growth at 10 µM [31] of the same molecule?
A: 29.1%

Q: And the inhibition of growth at 10 µM [32]?
A: 17.3%

Q: What about the inhibition of growth at 10 µM [33] of the same molecule?
A: 11.9%

Q: And the inhibition of growth at 10 µM [34]?
A: 41.2%

Q: What about the inhibition of growth at 10 µM [35] of the same molecule?
A: 50.8%

Q: And the inhibition of growth at 10 µM [36]?
A: 29.7%

Q: What about the inhibition of growth at 10 µM [37] of the same molecule?
A: 25.9%

Q: What about the inhibition of growth at 10 µM [38] of the same molecule?
A: 30.5%

Q: What about the inhibition of growth at 10 µM [39] of the same molecule?
A: 30.1%

Q: And the inhibition of growth at 10 µM [40]?
A: 38.3%

Q: And the inhibition of growth at 10 µM [41]?
A: 18.1%

Q: And the inhibition of growth at 10 µM [42]?
A: 34.9%
